This sample holds only a part of the variants without activity.
B1: tRNA (parent)
chain: GUUCCGUUGGCGUAAUGGUAACGCGUCUCCCUCCUAAGGAGAAGACUGCGGGUUCGAGUCCCGUACGGAACG

Variants of: B1
Test: yeast fitness relative to wild type (ratio to wild type); higher = fitter; tRNA-Arg(CCU), competitive growth, 37 C, YPD
In short: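 The tRNA-Arg(CCU) gene variants were made by chemical synthesis with a 3% per-site mutation rate at 69 sites and inserted at the native genomic locus of Saccharomyces cerevisiae. After pooling, the strains were competed in YPD at 37°C for 24 hours in six parallel replicates. Gene amplicons from the start population and each end population were read by 100-nucleotide paired-end sequencing, and Darwinian fitness relative to wild type was taken from genotype frequency changes. Genotypes needed ≥ 100 starting reads, and estimates < 0.5 were set to 0.5.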

Q: With G6A A45C A70G as the variant, how does the yeast fitness read?
A: Its yeast fitness is 0.536.

Q: With C5U C62U as the variant, how does the yeast fitness read?
A: Its yeast fitness is 1.03.

Q: With G6A A14U A15U C31G as the variant, how does the yeast fitness read?
A: The yeast fitness was 0.668.

Q: Which yeast fitness does the source give for C5U U19A G51C G58A here?
A: The yeast fitness was no more than 0.5.

Q: With C5U U47A G48C G51A C61A as the variant, how does the yeast fitness read?
A: The yeast fitness was 0.564.

Q: With C5U U8A A21G C49U G63C as the variant, how does the yeast fitness read?
A: Its yeast fitness is no more than 0.5.

Q: With C5U G17C C29A C46G G56A as the variant, how does the yeast fitness read?
A: The yeast fitness was no more than 0.5.

Q: With C5U C55G A69U as the variant, how does the yeast fitness read?
A: The yeast fitness was no more than 0.5.

Q: With C5U G18A A40U U47C U53C G68A as the variant, how does the yeast fitness read?
A: Its yeast fitness is no more than 0.5.

Q: For C5U C61U A70G, which yeast fitness is on record?
A: Its yeast fitness is 0.609.

Q: Which yeast fitness does the source give for C5U U13A C27G A57C G67A A69U here?
A: Its yeast fitness is no more than 0.5.

Q: Which yeast fitness does the source give for C5U U16A C34A A70G here?
A: The yeast fitness was no more than 0.5.

Q: With C5U U19C C24G C61A A70G as the variant, how does the yeast fitness read?
A: Its yeast fitness is no more than 0.5.

Q: With C5U U19A G48A as the variant, how does the yeast fitness read?
A: Its yeast fitness is 0.741.

Q: With C5U U7A A45G G67A as the variant, how does the yeast fitness read?
A: The yeast fitness was no more than 0.5.

Q: Which yeast fitness does the source give for G6A A45G here?
A: Its yeast fitness is 0.928.

Q: Which yeast fitness does the source give for C5U G18A A40U U47C G68A here?
A: The yeast fitness was 0.617.

Q: Which yeast fitness does the source give for C5U U7A A65C here?
A: The yeast fitness was 0.64.

Q: Which yeast fitness does the source give for C5U G48A here?
A: Its yeast fitness is 0.891.

Q: For C5U U16A G38A A42G U64G, which yeast fitness is on record?
A: Its yeast fitness is no more than 0.5.

Q: With C5U G38C G39C A40G G44A C46G G52A as the variant, how does the yeast fitness read?
A: The yeast fitness was no more than 0.5.

Q: For C5U G50C G51C G56C G67A, which yeast fitness is on record?
A: Its yeast fitness is no more than 0.5.

Q: With C5U U26A G48C A57G as the variant, how does the yeast fitness read?
A: Its yeast fitness is no more than 0.5.

Q: With G6A A14G C24A C31U A40U A70G as the variant, how does the yeast fitness read?
A: Its yeast fitness is no more than 0.5.

Q: For C5U U8A G68A, which yeast fitness is on record?
A: The yeast fitness was 0.544.

Q: For C5U U28G C29U G50C, which yeast fitness is on record?
A: Its yeast fitness is no more than 0.5.

Q: With C5U U19C G52A as the variant, how does the yeast fitness read?
A: The yeast fitness was 0.625.

Q: Which yeast fitness does the source give for G6A A14C G41A A42U G56A G63C here?
A: Its yeast fitness is 0.665.

Q: With C5U G38C A65U as the variant, how does the yeast fitness read?
A: The yeast fitness was no more than 0.5.

Q: For C5U U19A G38C C62G G68C, which yeast fitness is on record?
A: Its yeast fitness is 0.62.

Q: With C5U U19C A37G G63C as the variant, how does the yeast fitness read?
A: The yeast fitness was no more than 0.5.

Q: For C5U G10A A20G A36U A43C C61G, which yeast fitness is on record?
A: Its yeast fitness is no more than 0.5.

Q: For C5U U47C G51A, which yeast fitness is on record?
A: Its yeast fitness is 0.548.

Q: With G6A A36C A40U as the variant, how does the yeast fitness read?
A: Its yeast fitness is no more than 0.5.

Q: Which yeast fitness does the source give for G6A A36G A43C A69C here?
A: The yeast fitness was no more than 0.5.

Q: For C5U U19C U26A C62A, which yeast fitness is on record?
A: Its yeast fitness is no more than 0.5.

Q: With C5U U7A G10A G48C as the variant, how does the yeast fitness read?
A: The yeast fitness was no more than 0.5.

Q: Which yeast fitness does the source give for C5U G44A here?
A: Its yeast fitness is 1.08.

Q: For C5U U8C G41C, which yeast fitness is on record?
A: Its yeast fitness is 0.542.

Q: For C5U C61G G67U, which yeast fitness is on record?
A: The yeast fitness was no more than 0.5.

Q: Which yeast fitness does the source give for G6A A42G C61G C66A here?
A: Its yeast fitness is no more than 0.5.

Q: For C5U U13C C61U, which yeast fitness is on record?
A: Its yeast fitness is 0.673.

Q: Which yeast fitness does the source give for C5U G18A C30A G58A G68U here?
A: The yeast fitness was 0.581.

Q: With G6A A14U C31G G38A as the variant, how does the yeast fitness read?
A: The yeast fitness was no more than 0.5.

Q: With C5U G10A A70U as the variant, how does the yeast fitness read?
A: Its yeast fitness is 0.609.

Q: Which yeast fitness does the source give for G6A A14C G58A here?
A: The yeast fitness was 0.613.

Q: With G6A A21C C49A A70G as the variant, how does the yeast fitness read?
A: Its yeast fitness is no more than 0.5.

Q: With G6A A20G A36G C49G as the variant, how does the yeast fitness read?
A: The yeast fitness was no more than 0.5.

Q: Which yeast fitness does the source give for C5U U7A C30A G58C here?
A: The yeast fitness was 0.543.

Q: Which yeast fitness does the source give for G6A A14U A57G U59C here?
A: Its yeast fitness is no more than 0.5.

Q: For C5U U13G A69U, which yeast fitness is on record?
A: Its yeast fitness is 0.76.

Q: For C5U U8C C27U G48A C62A C66U, which yeast fitness is on record?
A: The yeast fitness was no more than 0.5.

Q: For C5U U7G A40G A57U, which yeast fitness is on record?
A: The yeast fitness was no more than 0.5.

Q: For C5U U16G A43G G67C, which yeast fitness is on record?
A: The yeast fitness was no more than 0.5.

Q: With C5U G10A A21G G39A G48C as the variant, how does the yeast fitness read?
A: The yeast fitness was 0.598.

Q: With C5U U26C as the variant, how does the yeast fitness read?
A: Its yeast fitness is 0.862.

Q: Which yeast fitness does the source give for C5U G9A C22U here?
A: Its yeast fitness is 0.593.

Q: For G6A A14U A57G U64G, which yeast fitness is on record?
A: The yeast fitness was no more than 0.5.

Q: With C5U G10A A14U C31A C46A A65U as the variant, how does the yeast fitness read?
A: Its yeast fitness is no more than 0.5.

Q: For G6A A37U A40C, which yeast fitness is on record?
A: Its yeast fitness is no more than 0.5.

Q: Which yeast fitness does the source give for C5U G9C G23A G50A A65U here?
A: Its yeast fitness is no more than 0.5.

Q: With C5U G38C G41C C60G as the variant, how does the yeast fitness read?
A: The yeast fitness was no more than 0.5.

Q: For G6A A14U C55A, which yeast fitness is on record?
A: The yeast fitness was 0.552.

Q: For C5U U8C C29G U53G, which yeast fitness is on record?
A: Its yeast fitness is no more than 0.5.

Q: With G6A A15G U28G A42U G48A as the variant, how does the yeast fitness read?
A: The yeast fitness was no more than 0.5.

Q: For C5U G52A, which yeast fitness is on record?
A: Its yeast fitness is 0.697.

Q: For G6A A20G A21G C29G, which yeast fitness is on record?
A: The yeast fitness was no more than 0.5.

Q: For C5U C55U, which yeast fitness is on record?
A: Its yeast fitness is 0.864.

Q: With C5U U7G A14G C30A A65C as the variant, how does the yeast fitness read?
A: The yeast fitness was 0.704.

Q: With G6A A20C C61G G68C as the variant, how does the yeast fitness read?
A: The yeast fitness was no more than 0.5.

Q: Which yeast fitness does the source give for C5U G18A here?
A: The yeast fitness was 0.76.

Q: Which yeast fitness does the source give for G6A A21C U47A C61A A70C here?
A: Its yeast fitness is no more than 0.5.

Q: Which yeast fitness does the source give for C5U G50C here?
A: The yeast fitness was 0.699.

Q: For C5U C46U C55A G56C, which yeast fitness is on record?
A: The yeast fitness was no more than 0.5.

Q: Which yeast fitness does the source give for C5U G12C G44C here?
A: The yeast fitness was 0.53.

Q: With C5U U32C A70U as the variant, how does the yeast fitness read?
A: The yeast fitness was 0.66.

Q: With C5U G25A U26A G56C A65C as the variant, how does the yeast fitness read?
A: The yeast fitness was no more than 0.5.

Q: With C5U U19C G67C A70U as the variant, how does the yeast fitness read?
A: Its yeast fitness is no more than 0.5.

Q: Which yeast fitness does the source give for G6A A20G A45G here?
A: The yeast fitness was 0.803.

Q: For C5U G9C C11G C24A U26G C31G A45U C61U, which yeast fitness is on record?
A: Its yeast fitness is no more than 0.5.

Q: With C5U C46U C60G as the variant, how does the yeast fitness read?
A: The yeast fitness was no more than 0.5.

Q: For C5U G6A C11A U19A A69U, which yeast fitness is on record?
A: The yeast fitness was no more than 0.5.

Q: With C5U U28G A40C as the variant, how does the yeast fitness read?
A: Its yeast fitness is 0.613.
